According to ChEMBL document CHEMBL4414562, “Discovery of the First in Vivo Active Inhibitors of the Soluble Epoxide Hydrolase Phosphatase Domain” (J Med Chem, 2019):
Active and inactive are the calls of the source. The calls are words filed in the database; no cut-off is given here.

How the values were obtained:
Format in all cases: cell-based
[1] = target: T1, Peroxisome proliferator-activated receptor gamma (Homo sapiens) (UniProt P37231); assay: Activation of Gal4-fused human PPARgamma LBD transfected in HEK293T cells at 10 uM after 12 to 14 hrs by luciferase reporter gene assay
T1 sequence (whole entry): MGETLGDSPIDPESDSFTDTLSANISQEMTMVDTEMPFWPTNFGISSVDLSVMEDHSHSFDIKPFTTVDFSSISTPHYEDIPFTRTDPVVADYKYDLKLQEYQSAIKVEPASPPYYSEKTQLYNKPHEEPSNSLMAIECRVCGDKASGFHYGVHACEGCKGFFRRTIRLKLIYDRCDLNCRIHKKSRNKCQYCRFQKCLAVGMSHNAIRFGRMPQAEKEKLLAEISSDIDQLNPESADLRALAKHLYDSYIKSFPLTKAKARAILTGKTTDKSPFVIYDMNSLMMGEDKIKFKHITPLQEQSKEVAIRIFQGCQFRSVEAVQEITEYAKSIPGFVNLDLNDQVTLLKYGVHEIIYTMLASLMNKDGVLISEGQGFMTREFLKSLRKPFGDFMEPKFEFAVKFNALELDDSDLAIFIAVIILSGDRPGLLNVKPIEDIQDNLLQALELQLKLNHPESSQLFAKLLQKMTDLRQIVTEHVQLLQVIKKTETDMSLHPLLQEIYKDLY
How it was run: (§1)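 Gal4–human nuclear receptor LBD fusion (pFA-CMV-hNR-LBD) co-transfected with pFR-Luc and pRL-SV40 (Lipofectamine LTX) into HEK293T cells seeded the day before. 5 h post-transfection, compound added in Opti-MEM with 0.1% DMSO and incubated 12−14 h. Dual-Glo firefly/Renilla luciferase read. Activation expressed relative to reference agonist at 1 μM. Triplicates, ≥3 independent experiments.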

[2] = target: T2, Peroxisome proliferator-activated receptor delta (Homo sapiens) (UniProt Q03181); assay: Activation of Gal4-fused human PPARbeta/delta LBD transfected in HEK293T cells at 10 uM after 12 to 14 hrs by luciferase reporter gene assay; how it was run: as §1
T2 sequence (whole entry): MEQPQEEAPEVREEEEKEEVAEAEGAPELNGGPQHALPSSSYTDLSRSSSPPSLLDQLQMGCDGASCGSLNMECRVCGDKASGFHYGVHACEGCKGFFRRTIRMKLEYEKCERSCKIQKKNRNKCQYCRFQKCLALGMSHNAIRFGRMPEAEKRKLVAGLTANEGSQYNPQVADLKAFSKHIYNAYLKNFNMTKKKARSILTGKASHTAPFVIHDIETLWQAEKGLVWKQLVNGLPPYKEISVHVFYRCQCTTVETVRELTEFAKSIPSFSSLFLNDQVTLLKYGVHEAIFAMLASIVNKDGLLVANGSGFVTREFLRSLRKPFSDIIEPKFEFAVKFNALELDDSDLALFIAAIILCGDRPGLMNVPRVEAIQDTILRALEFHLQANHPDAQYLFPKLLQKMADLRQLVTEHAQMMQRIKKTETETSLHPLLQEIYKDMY

[3] = target: T3, Retinoic acid receptor RXR-alpha (Homo sapiens) (UniProt P19793); assay: Activation of Gal4-fused human RXRalpha LBD transfected in HEK293T cells at 10 uM after 12 to 14 hrs by luciferase reporter gene assay; how it was run: as §1
T3 sequence (whole entry): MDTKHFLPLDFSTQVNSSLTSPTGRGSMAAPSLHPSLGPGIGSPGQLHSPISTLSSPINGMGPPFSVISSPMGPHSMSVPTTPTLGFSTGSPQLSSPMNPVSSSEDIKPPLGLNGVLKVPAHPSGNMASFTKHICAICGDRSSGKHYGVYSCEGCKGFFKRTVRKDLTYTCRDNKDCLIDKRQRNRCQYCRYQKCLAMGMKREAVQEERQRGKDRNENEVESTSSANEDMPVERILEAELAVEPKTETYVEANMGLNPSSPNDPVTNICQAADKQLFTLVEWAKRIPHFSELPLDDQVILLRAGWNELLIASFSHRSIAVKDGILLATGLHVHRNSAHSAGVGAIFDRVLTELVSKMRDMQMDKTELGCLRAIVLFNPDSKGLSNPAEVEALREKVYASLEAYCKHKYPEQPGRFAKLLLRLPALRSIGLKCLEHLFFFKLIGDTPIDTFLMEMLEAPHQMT

[4] = target: T4, Oxysterols receptor LXR-alpha (Homo sapiens) (UniProt Q13133); assay: Activation of Gal4-fused human LXRalpha LBD transfected in HEK293T cells at 10 uM after 12 to 14 hrs by luciferase reporter gene assay; how it was run: as §1
T4 sequence (whole entry): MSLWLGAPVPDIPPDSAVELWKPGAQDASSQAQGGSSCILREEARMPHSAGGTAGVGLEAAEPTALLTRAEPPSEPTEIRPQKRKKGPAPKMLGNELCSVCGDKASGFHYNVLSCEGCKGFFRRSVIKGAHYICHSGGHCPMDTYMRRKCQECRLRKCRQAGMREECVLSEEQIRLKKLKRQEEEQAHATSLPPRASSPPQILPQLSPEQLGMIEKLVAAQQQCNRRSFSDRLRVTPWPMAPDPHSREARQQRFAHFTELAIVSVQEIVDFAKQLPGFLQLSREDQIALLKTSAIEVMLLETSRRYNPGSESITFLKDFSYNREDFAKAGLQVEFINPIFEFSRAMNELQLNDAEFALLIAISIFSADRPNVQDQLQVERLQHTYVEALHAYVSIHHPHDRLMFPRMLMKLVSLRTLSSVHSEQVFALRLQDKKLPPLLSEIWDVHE

[5] = target: T5, Prostaglandin G/H synthase 2 (Homo sapiens, UniProt P35354); assay: Inhibition of COX2 in LPS-stimulated human monocytes assessed as reduction in PGE2 production by LC-tandem MIS analysis
T5 sequence (P35354 whole entry): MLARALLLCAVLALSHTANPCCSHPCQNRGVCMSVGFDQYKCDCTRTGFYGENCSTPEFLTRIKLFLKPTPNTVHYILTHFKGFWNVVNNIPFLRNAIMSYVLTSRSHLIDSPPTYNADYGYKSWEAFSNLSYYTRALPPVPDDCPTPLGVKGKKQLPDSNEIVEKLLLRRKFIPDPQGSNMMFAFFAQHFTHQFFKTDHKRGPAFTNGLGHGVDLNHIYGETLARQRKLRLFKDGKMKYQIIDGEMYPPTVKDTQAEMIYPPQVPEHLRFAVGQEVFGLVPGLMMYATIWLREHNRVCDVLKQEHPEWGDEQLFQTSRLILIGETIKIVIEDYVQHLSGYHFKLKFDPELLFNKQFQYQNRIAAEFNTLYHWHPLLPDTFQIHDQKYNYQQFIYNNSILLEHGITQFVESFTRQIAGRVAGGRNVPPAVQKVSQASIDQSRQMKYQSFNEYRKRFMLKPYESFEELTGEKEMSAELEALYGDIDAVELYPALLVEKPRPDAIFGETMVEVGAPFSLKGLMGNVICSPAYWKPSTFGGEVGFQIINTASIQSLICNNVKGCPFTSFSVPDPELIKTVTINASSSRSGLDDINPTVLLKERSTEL
How it was run: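 Human monocytes resuspended in HBSS and pretreated with increasing compound concentrations before LPS challenge. PGE2 quantified by LC−MS/MS using PGE2-d4 isotope-dilution internal standard.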

Activity [1]	Activity [2]	Activity [3] [%]	Activity [4]	IC50 [5] [nM]	SMILES
29%	inactive	77	inactive	420	O=C(O)CCCc1nc(-c2ccc(Cl)c(Cl)c2)c(-c2ccccc2)o1
inactive	inactive	14.4	inactive	110	O=C(O)CCc1nc(-c2ccccc2)c(-c2ccccc2)o1 [OXAPROZIN]
